*1 amine or outer side, *2 acyl side, *3 side chain or, on linkers, in order; H or OH if unused. Where a SMILES comes first, the peptide text is derived from it. Bridges are numbered along the chain shown (N, C = ends). Roman numbers before positions name the chains, in order. [ ]: non-standard residue; d: D form. Actinocin(9to1) = Cc1c2oc3c(C)ccc(C(=O)[*:1])c3nc-2c(C(=O)[*:2])c(N)c1=O; NMeV = CN[C@H](C(=O)O)C(C)C; Sar = CNCC(=O)O
Key:
[1] = In vitro cytotoxicity of Act D; type: cell-based; details: human, Caco-2 cells
Method in brief: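 Caco-2 cells were seeded at 1×10^4 cells/well in DMEM with 10% FBS and cultured for 24 h. They were then exposed for 5 h to the test compound at 1, 2, 3.2 and 6 µM in HBSS. WST-8 was added for 1 h and absorbance read at 450 nm. Viability is expressed as a percentage of untreated cells; mean ± SD, n=6.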

[2] = Parallel artificial membrane permeability assay; type: in vitro ADME; details: PAMPA, pH 6.8
Method in brief: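 PAMPA: donor wells held test formulation diluted in PBS pH 6.8 to 200 µg/mL drug equivalent; receiver wells held PBS pH 6.8. Plates were incubated 5 h at room temperature. Donor and receiver concentrations were measured by HPLC at 254 nm (C18; water pH 3.5/acetonitrile 80:20, 1 mL/min). Effective permeability was calculated with filter area 0.288 cm2, donor volume 0.2 mL and receiver volume 0.3 mL, using equilibrium concentration.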

[3] = In vitro permeability across a Caco-2 cell monolayer; type: in vitro ADME; details: human
[4] = In vivo pharmacokinetic study in rats; details: Sprague-Dawley, rat, plasma, 25 mg/kg
Method in brief: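 Male Sprague-Dawley rats (6–7 weeks, 200–250 g) received the test formulation orally in water at 25 mg/kg drug equivalent. The IV reference was 5 mg/kg aqueous drug by tail vein. Retro-orbital blood was taken into heparin plus 3.8% sodium citrate, spun at 2,500×g for 15 min at 4 °C, and plasma stored at −70 °C. Plasma was assayed by LC/MS (C18, ESI positive, m/z 428; DAMPA internal standard). Non-compartmental analysis; n=4, mean ± SD.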

Cc1c2oc3c(C)ccc(C(=O)N[C@@H]4C(=O)N[C@H](C(C)C)C(=O)N5CCC[C@H]5C(=O)N(C)CC(=O)N(C)[C@@H](C(C)C)C(=O)O[C@@H]4C)c3nc-2c(C(=O)N[C@@H]2C(=O)N[C@H](C(C)C)C(=O)N3CCC[C@H]3C(=O)N(C)CC(=O)N(C)[C@@H](C(C)C)C(=O)O[C@@H]2C)c(N)c1=O [Act D, actinomycin D] (I: T[dV]P[Sar][NMeV] / II: T[dV]P[Sar][NMeV]; ester I:1-I:C, II:1-II:C; linker I:N-II:N via Actinocin(9to1))
viability at 5 h, 3.2 µM [1]: 105 ± 6.81%

Nc1nc2[nH]cc(CCc3ccc(C(=O)N[C@@H](CCC(=O)O)C(=O)O)cc3)c2c(=O)[nH]1 [PMX, N-[4-[2-(2-amino-3,4-dihydro-4-oxo-7H-pyrrolo[2,3-d]pyrimidin-5-yl)-ethyl]-benzoyl]-L-glutamic acid]
Papp at 5 h, 200 µg/mL [2]: 0.29 ± 0.08 ×10⁻⁶ cm/s | Papp at 5 h, 100 µg/mL [3]: 1.78 ± 0.118 ×10⁻⁶ cm/s | bioavailability ([4]; oral): 5.02 ± 0.57% | AUC(0-inf) ([4]; po): 2770 ± 210 ng·h/mL | AUC(0-t) ([4]; po): 2350 ± 270 ng·h/mL | Cmax ([4]; po): 1280 ± 170 ng/mL | Tmax ([4]; po): 0.63 ± 0.25 h | half-life ([4]; po): 2.5 ± 0.45 h

Source: publication PMC6690926 (International Journal of Nanomedicine, 2019)
